In ChEMBL document CHEMBL1144800, “Synthesis and antimicrobial properties of monensin A esters” (2008):
In brackets after ≈: the same amount, converted by molar mass. Activity calls are given as the source filed them. The rule behind the calls is not given here.

Key:
[1] = tested on: Staphylococcus epidermidis; experiment: Antibacterial activity against Staphylococcus epidermidis ATCC 12228 at 400 ug/disc after 18 hrs by disc diffusion assay; format: functional; conditions: for zone of inhibition at 400 µg/disc: ATCC 12228, 18 h, read-out: IZ
Summary of the method: (§1)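 Disc diffusion on Mueller–Hinton II agar per CLSI guidelines. Compound in ethanol applied to 9 mm filter paper discs at 400 µg per disc, then dried and placed on the agar surface. Growth inhibition zone diameter read after 18 h at 35 °C.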

[2] = tested on: Staphylococcus epidermidis; experiment: Antibacterial activity against Staphylococcus epidermidis ATCC 12228 after 18 hrs by serial agar dilution method; format: functional; conditions: ATCC 12228, 18 h
Summary of the method: (§2)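 MIC by twofold serial agar dilution in Mueller–Hinton II agar per CLSI, run only for compounds that gave an inhibition zone in disc assay. Compounds dissolved in DMSO, tested at 3.125–400 µg/ml in agar. Final inoculum 10^4 CFU/ml. […] DMSO control included.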

Bacillus subtilis [3] = experiment: Antibacterial activity against Bacillus subtilis ATCC 6633 at 400 ug/disc after 18 hrs by disc diffusion assay; format: functional; conditions: ATCC 6633, 18 h, read-out: IZ; summary of the method: as §1
Bacillus subtilis [4] = experiment: Antibacterial activity against Bacillus subtilis ATCC 6633 after 18 hrs by serial agar dilution method; format: functional; conditions: ATCC 6633, 18 h; summary of the method: as §2
Bacillus cereus [5] = experiment: Antibacterial activity against Bacillus cereus ATCC 11778 at 400 ug/disc after 18 hrs by disc diffusion assay; format: functional; conditions: ATCC 11778, 18 h, read-out: IZ; summary of the method: as §1
Bacillus cereus [6] = experiment: Antibacterial activity against Bacillus cereus ATCC 11778 after 18 hrs by serial agar dilution method; format: functional; conditions: ATCC 11778, 18 h; summary of the method: as §2
Enterococcus hirae [7] = experiment: Antibacterial activity against Enterococcus hirae ATCC 10541 at 400 ug/disc after 18 hrs by disc diffusion assay; format: functional; summary of the method: as §1
Enterococcus hirae [8] = experiment: Antibacterial activity against Enterococcus hirae ATCC 10541 after 18 hrs by serial agar dilution method; format: functional; conditions: ATCC 10541, 18 h
Summary of the method: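 Twofold serial agar dilution MIC in Mueller–Hinton II agar (CLSI), run only for compounds that gave an inhibition zone in disc assay. DMSO solutions tested at 3.125–400 µg/ml in agar. Final inoculum 10^5 CFU/ml. Read after 18 h at 35 °C. DMSO control included.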

Micrococcus luteus [9] = experiment: Antibacterial activity against Micrococcus luteus ATCC 9341 at 400 ug/disc after 18 hrs by disc diffusion assay; format: functional; conditions: for zone of inhibition at 400 µg/disc: ATCC 9341, 18 h, read-out: IZ; summary of the method: as §1
Micrococcus luteus [10] = experiment: Antibacterial activity against Micrococcus luteus ATCC 9341 after 18 hrs by serial agar dilution method; format: functional; conditions: ATCC 9341, 18 h; summary of the method: as §2
Micrococcus luteus [11] = experiment: Antibacterial activity against Micrococcus luteus ATCC 10240 at 400 ug/disc after 18 hrs by disc diffusion assay; format: functional; conditions: ATCC 10240, 18 h, read-out: IZ; summary of the method: as §1
Micrococcus luteus [12] = experiment: Antibacterial activity against Micrococcus luteus ATCC 10240 after 18 hrs by serial agar dilution method; format: functional; conditions: ATCC 10240, 18 h; summary of the method: as §2
Escherichia coli [13] = experiment: Antibacterial activity against Escherichia coli ATCC 10538 at 400 ug/disc after 18 hrs by disc diffusion assay; format: functional, organism-based; summary of the method: as §1
Escherichia coli [14] = experiment: Antibacterial activity against Escherichia coli ATCC 25922 at 400 ug/disc after 18 hrs by disc diffusion assay; format: functional, organism-based; summary of the method: as §1
Proteus vulgaris = experiment: Antibacterial activity against Proteus vulgaris NCTC 4635 at 400 ug/disc after 18 hrs by disc diffusion assay; format: functional, organism-based; summary of the method: as §1
Pseudomonas aeruginosa [15] = experiment: Antibacterial activity against Pseudomonas aeruginosa ATCC 15442 at 400 ug/disc after 18 hrs by disc diffusion assay; format: functional, organism-based; summary of the method: as §1
Pseudomonas aeruginosa [16] = experiment: Antibacterial activity against Pseudomonas aeruginosa NCTC 6749 at 400 ug/disc after 18 hrs by disc diffusion assay; format: functional, organism-based; summary of the method: as §1
Pseudomonas aeruginosa [17] = experiment: Antibacterial activity against Pseudomonas aeruginosa ATCC 27853 at 400 ug/disc after 18 hrs by disc diffusion assay; format: functional, organism-based; summary of the method: as §1
[18] = tested on: Bordetella bronchiseptica; experiment: Antibacterial activity against Bordetella bronchiseptica ATCC 4617 at 400 ug/disc after 18 hrs by disc diffusion assay; format: functional, organism-based; summary of the method: as §1
Candida albicans [19] = experiment: Antifungal activity against Candida albicans ATCC 10231 at 400 ug/disc after 24 hrs by disc diffusion assay; format: functional
Summary of the method: (§3)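 Disc diffusion on RPMI agar with 2% glucose per CLSI guidelines. Discs 9 mm filter paper, loaded from ethanol solution with 400 µg compound, dried before placing on the agar. Inhibition zone diameter read after incubation at 35 °C. Fluconazole control at 25 µg per disc.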

Candida albicans [20] = experiment: Antifungal activity against Candida albicans ATCC 90028 at 400 ug/disc after 24 hrs by disc diffusion assay; format: functional; summary of the method: as §3
Escherichia coli [21] = experiment: Antibacterial activity against Escherichia coli NCTC 8196 at 400 ug/disc after 18 hrs by disc diffusion assay; format: functional, organism-based; summary of the method: as §1
Staphylococcus aureus [22] = experiment: Antibacterial activity against Staphylococcus aureus NCTC 4163 at 400 ug/disc after 18 hrs by disc diffusion assay; format: functional; conditions: NCTC 4163, 18 h, read-out: IZ; summary of the method: as §1
Staphylococcus aureus [23] = experiment: Antibacterial activity against Staphylococcus aureus NCTC 4163 after 18 hrs by serial agar dilution method; format: functional; conditions: NCTC 4163, 18 h; summary of the method: as §2
Staphylococcus aureus [24] = experiment: Antibacterial activity against Staphylococcus aureus ATCC 25923 at 400 ug/disc after 18 hrs by disc diffusion assay; format: functional; conditions: ATCC 25923, 18 h, read-out: IZ; summary of the method: as §1
Staphylococcus aureus [25] = experiment: Antibacterial activity against Staphylococcus aureus ATCC 25923 after 18 hrs by serial agar dilution method; format: functional; conditions: ATCC 25923, 18 h; summary of the method: as §2
Staphylococcus aureus [26] = experiment: Antibacterial activity against Staphylococcus aureus ATCC 6538 at 400 ug/disc after 18 hrs by disc diffusion assay; format: functional; conditions: ATCC 6538, 18 h, read-out: IZ; summary of the method: as §1
Staphylococcus aureus [27] = experiment: Antibacterial activity against Staphylococcus aureus ATCC 6538 after 18 hrs by serial agar dilution method; format: functional; conditions: ATCC 6538, 18 h; summary of the method: as §2
Staphylococcus aureus [28] = experiment: Antibacterial activity against Staphylococcus aureus ATCC 29213 at 400 ug/disc after 18 hrs by disc diffusion assay; format: functional; conditions: ATCC 29213, 18 h, read-out: IZ; summary of the method: as §1
Staphylococcus aureus [29] = experiment: Antibacterial activity against Staphylococcus aureus ATCC 29213 after 18 hrs by serial agar dilution method; format: functional; conditions: ATCC 29213, 18 h; summary of the method: as §2
Candida parapsilosis = experiment: Antifungal activity against Candida parapsilosis ATCC 22019 at 400 ug/disc after 24 hrs by disc diffusion assay; format: functional; summary of the method: as §3

SMILES | MIC [2] [µg/mL] | zone of inhibition at 400 µg/disc (Bacillus subtilis [3]) [mm] | MIC (Bacillus subtilis [4]) [µg/mL] | zone of inhibition at 400 µg/disc (Bacillus cereus [5]) [mm] | MIC (Bacillus cereus [6]) [µg/mL] | Activity (Enterococcus hirae [7]) | MIC (Enterococcus hirae [8]) [µg/mL] | MIC (Micrococcus luteus [10]) [µg/mL] | zone of inhibition at 400 µg/disc (Micrococcus luteus [11]) [mm] | MIC (Micrococcus luteus [12]) [µg/mL] | Activity (Escherichia coli [13]) | Activity (Escherichia coli [14]) | Activity (Proteus vulgaris) | Activity (Pseudomonas aeruginosa [15]) | Activity (Pseudomonas aeruginosa [16]) | Activity (Pseudomonas aeruginosa [17]) | Activity [18] | Activity (Candida albicans [19]) | Activity (Candida albicans [20]) | Activity (Escherichia coli [21]) | other results
CC[C@@]1([C@@H]2O[C@@H]([C@H]3O[C@@](O)(CO)[C@H](C)C[C@@H]3C)C[C@@H]2C)CC[C@H]([C@]2(C)CC[C@]3(C[C@H](O)[C@@H](C)[C@@H]([C@@H](C)[C@@H](OC)[C@H](C)C(=O)O)O3)O2)O1 [MONENSIN] | 2 (≈ 2.98 µM) | 22 | 1 (≈ 1.49 µM) | 18 | 2 (≈ 2.98 µM) | inactive | 12.5 (≈ 18.6 µM) | 4 (≈ 5.96 µM) | 12 | 2 (≈ 2.98 µM) | inactive | inactive | inactive | inactive | inactive | inactive | inactive | inactive | inactive | inactive | zone of inhibition at 400 µg/disc [1]: 15 mm; zone of inhibition at 400 µg/disc (Micrococcus luteus [9]): 12 mm; zone of inhibition at 400 µg/disc (Staphylococcus aureus [22]): 22 mm; MIC (Staphylococcus aureus [23]): 2 µg/mL (≈ 2.98 µM); zone of inhibition at 400 µg/disc (Staphylococcus aureus [24]): 22 mm; MIC (Staphylococcus aureus [25]): 1 µg/mL (≈ 1.49 µM); zone of inhibition at 400 µg/disc (Staphylococcus aureus [26]): 20 mm; MIC (Staphylococcus aureus [27]): 2 µg/mL (≈ 2.98 µM); zone of inhibition at 400 µg/disc (Staphylococcus aureus [28]): 18 mm; MIC (Staphylococcus aureus [29]): 1 µg/mL (≈ 1.49 µM); Activity (Candida parapsilosis): inactive
C=CCOC(=O)[C@@H](C)[C@H](OC)[C@H](C)[C@H]1O[C@@]2(CC[C@@](C)([C@H]3CC[C@@](CC)([C@@H]4O[C@@H]([C@H]5O[C@@](O)(CO)[C@H](C)C[C@@H]5C)C[C@@H]4C)O3)O2)C[C@H](O)[C@H]1C | 100 (≈ 141 µM) | 15 | 12.5 (≈ 17.6 µM) | 14 | 12.5 (≈ 17.6 µM) | inactive | > 400 | 100 (≈ 141 µM) | 11 | 50 (≈ 70.3 µM) | inactive | inactive | inactive | inactive | inactive | inactive | inactive | inactive | inactive | inactive | Activity [1]: inactive; Activity (Micrococcus luteus [9]): inactive; zone of inhibition at 400 µg/disc (Staphylococcus aureus [22]): 13 mm; MIC (Staphylococcus aureus [23]): 100 µg/mL (≈ 141 µM); zone of inhibition at 400 µg/disc (Staphylococcus aureus [24]): 11 mm; MIC (Staphylococcus aureus [25]): 100 µg/mL (≈ 141 µM); zone of inhibition at 400 µg/disc (Staphylococcus aureus [26]): 13 mm; MIC (Staphylococcus aureus [27]): 100 µg/mL (≈ 141 µM); zone of inhibition at 400 µg/disc (Staphylococcus aureus [28]): 13 mm; MIC (Staphylococcus aureus [29]): 100 µg/mL (≈ 141 µM); Activity (Candida parapsilosis): inactive
CC[C@@]1([C@@H]2O[C@@H]([C@H]3O[C@@](O)(CO)[C@H](C)C[C@@H]3C)C[C@@H]2C)CC[C@H]([C@]2(C)CC[C@]3(C[C@H](O)[C@@H](C)[C@@H]([C@@H](C)[C@@H](OC)[C@H](C)C(=O)OCCOCCOCCOC)O3)O2)O1 | 100 (≈ 122 µM) | 20 | 25 (≈ 30.6 µM) | 19 | 50 (≈ 61.2 µM) | inactive | > 400 | 200 (≈ 245 µM) | 13 | 50 (≈ 61.2 µM) | inactive | inactive | inactive | inactive | inactive | inactive | inactive | inactive | inactive | inactive | zone of inhibition at 400 µg/disc [1]: 13 mm; zone of inhibition at 400 µg/disc (Micrococcus luteus [9]): 11 mm; zone of inhibition at 400 µg/disc (Staphylococcus aureus [22]): 19 mm; MIC (Staphylococcus aureus [23]): 100 µg/mL (≈ 122 µM); zone of inhibition at 400 µg/disc (Staphylococcus aureus [24]): 19 mm; MIC (Staphylococcus aureus [25]): 50 µg/mL (≈ 61.2 µM); zone of inhibition at 400 µg/disc (Staphylococcus aureus [26]): 17 mm; MIC (Staphylococcus aureus [27]): 100 µg/mL (≈ 122 µM); zone of inhibition at 400 µg/disc (Staphylococcus aureus [28]): 17 mm; MIC (Staphylococcus aureus [29]): 50 µg/mL (≈ 61.2 µM); Activity (Candida parapsilosis): inactive
